Screening results (PubChem)
Sampled rows, rich in hits. Any-hit rate of the full collection: about 4.6%.
OX1R antag-1: antagonists of human orexin 1 receptor; AID 434989; 0.43% of 330,000 active; O43613; inhibition, % at 5 µM; CHO/OX1R cells, Fluo-8 calcium fluorescence, orexin A;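 active = inhibition above its plate's threshold, mean inhibition of all tested compounds on the plate plus 3 SD, cut at about 37% in these data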;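 note: 0% = orexin A challenge wells and 100% = SB-334867-A antagonist wells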
OX1R antag-2: antagonists of human orexin 1 receptor (OX1R); O43613; OX1R-expressing cells, FRET antagonist read-out; inhibition, % at 6.6 µM; 1.8% of 330,000 active; AID 485270; in the data active = inhibition mostly above about 38%, no sharp cut-off; inactive = mostly below about 40%;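 note: 0% = agonist challenge alone and 100% = reference antagonist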
TAAR1 antag: antagonists of human TAAR1 | 1.5% of 360,000 active | Q96RJ0 | AID 624466 | CHO RD-HGA16 TAAR1, Fluo-8 calcium fluorescence, antagonist | inhibition, % at 3 µM;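 active = inhibition above a per-plate cutoff, the mean inhibition of test compounds on that plate plus 3 SD, cut at about 49% in these data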;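 note: 0% = DMSO plus EC80 beta-PEA response and 100% = DMSO alone without agonist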
Target sequence (Q96RJ0 whole entry, looked up): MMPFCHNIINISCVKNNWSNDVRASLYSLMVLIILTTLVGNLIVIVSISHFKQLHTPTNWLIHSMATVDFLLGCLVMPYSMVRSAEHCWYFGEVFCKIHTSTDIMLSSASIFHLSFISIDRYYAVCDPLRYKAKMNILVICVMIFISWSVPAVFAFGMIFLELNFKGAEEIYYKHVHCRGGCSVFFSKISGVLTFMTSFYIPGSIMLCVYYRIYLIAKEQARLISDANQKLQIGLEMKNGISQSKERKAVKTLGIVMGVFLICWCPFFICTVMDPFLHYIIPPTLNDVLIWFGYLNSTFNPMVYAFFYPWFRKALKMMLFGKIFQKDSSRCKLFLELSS
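Test system – hTAAR1-expressing CHO RD-HGA16 cells, Gα16-coupled · Reagent – β-PEA at EC80 concentration, post-compound challenge · Compound dosing – 3 µM, single point · Timing – 140 s kinetic read after compound, 140 s after agonist · Detection – Fluo-8 intracellular calcium dye fluorescence, real-time kinetic reads · Control set – DMSO and EC80 PEA controls · Repeats – n of 1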
GPR7 antagonist: blocks human GPR7 receptor signaling; inhibition, % at 4.4 µM; GPR7-expressing cells, fluorescence antagonist assay; 1.1% of 290,000 active; AID 1861; in the data active = inhibition above about 16%, passing the limit was not always enough;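 note: cells stimulated with the agonist NPW; 0% = agonist with vehicle and 100% = vehicle without agonist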
Target sequence (P48145 whole entry, looked up): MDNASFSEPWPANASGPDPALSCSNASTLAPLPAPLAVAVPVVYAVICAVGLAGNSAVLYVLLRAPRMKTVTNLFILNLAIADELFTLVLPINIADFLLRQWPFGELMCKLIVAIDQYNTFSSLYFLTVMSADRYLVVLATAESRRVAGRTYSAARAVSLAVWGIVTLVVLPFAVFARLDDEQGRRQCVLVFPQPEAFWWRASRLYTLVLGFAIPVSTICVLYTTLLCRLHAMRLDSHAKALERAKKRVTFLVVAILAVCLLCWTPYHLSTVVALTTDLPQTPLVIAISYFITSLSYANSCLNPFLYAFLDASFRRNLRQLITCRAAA
CHO parental Ca: signal in parental CHO cells, OX1R antagonist counter-screen. 0.63% of 330,000 active. parental CHO-K1, ATP-induced calcium, Fluo-8 fluorescence. inhibition, % at 5.6 µM;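 active = inhibition above that plate's mean sample inhibition plus 3 SD, cut at about 26% in these data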;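 note: 0% = ATP-challenged DMSO wells and 100% = DMSO wells without ATP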
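Test system: parental CHO cells; detection: calcium-sensitive Fluo-8 fluorescence; evaluation: percent inhibition of calcium signal; also added: ATP as calcium-mobilizing challenge; repeats: one well per compound; control set: ATP-challenged DMSO wells low, unchallenged DMSO wells high; compound: single nominal dose of 5.6 µM per compound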
TAAR1 ag: agonists of human TAAR1; Q96RJ0; CHO RD-HGA16 TAAR1, Fluo-8 calcium fluorescence; vehicle wells 0%, saturating PEA agonist 100%; activation, % at 3 µM; 0.99% of 360,000 active; AID 624467;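 active = activation above the mean activation of all test compounds in the run plus 3 SD, cut at about 38% in these data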
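System: CHO-derived RD-HGA16 cells with stable Gα16 and human TAAR1. Times: 17-24 h plating, Fluo-8 75 min 37 °C, 30 min RT. Measured by: calcium-sensitive Fluo-8 signal, excitation 470-495, emission 515-575 nm. Read-out basis: % activation relative to PEA EC100 response. Control set: DMSO and PEA EC100. Repeats: no replicates (n 1).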
TAAR1 nonsel count: counter-screen for TAAR1 antagonists: nonselective antagonists | shares compounds with TAAR1 antag | counterscreen cell line, calcium fluorescence, antagonist mode | inhibition, % at 3 µM | 77% of 2,400 active | AID 651780; in the data active = inhibition above about 22%;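 note: CHO-Ga16 host cells stimulated with ATP at an EC80 level; 0% = agonist EC80 plus vehicle and 100% = vehicle without agonist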
TAAR1 antag conf: confirmation of human TAAR1 antagonists. 40% of 2,400 active. AID 651785. TAAR1-expressing cells, fluorescence antagonist read-out. shares compounds with TAAR1 antag. inhibition, % at 3 µM; in the data active = inhibition above about 49%;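 note: CHO-Ga16 host cells challenged with agonist PEA near its EC80; 0% = agonist at EC80 plus vehicle and 100% = vehicle with no agonist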
Ga16 nonsel ag: nonselective Ga16 agonist in TAAR1 antagonist counter-screen. AID 651953. Ga16-expressing cells, calcium fluorescence, agonist counterscreen. 18% of 2,400 active. shares compounds with TAAR1 antag. activation, % at 3 µM; in the data active = activation above about 12%;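 note: 0% = vehicle wells and 100% = saturating stimulus response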
TAAR1 ag counter: activates human TAAR1 in antagonist counter-screen; shares compounds with TAAR1 antag; hTAAR1 cell line, fluorescence activation, agonist mode; activation, % at 3 µM; 2% of 2,400 active; in the data active = activation above about 37%;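 note: CHO cells stably expressing TAAR1 with calcium dye readout; 0% = DMSO vehicle and 100% = full agonist response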
* = called active by the depositor; . = not tested or not shown.

SMILES | OX1R antag-1 | OX1R antag-2 | TAAR1 antag | GPR7 antagonist | CHO parental Ca | TAAR1 ag | TAAR1 nonsel count | TAAR1 antag conf | Ga16 nonsel ag | TAAR1 ag counter
COc1cc(C)cc2c1OC(c1ccccc1)CC2=O (centres undefined) | . | . | 1 | . | . | -2 | . | . | . | .
O=C(Nc1cccc(-c2nc3ccccc3o2)c1)c1cccnc1 | -17 | 65* | 67* | 1 | -17 | 10 | 23* | 35 | 10 | 7
COc1ccc2c(c1OC)C(=O)N1c3ccccc3C(=O)N(c3ccccc3)C21 (centres undefined) | -24 | 18 | 63* | 11 | -22 | 22 | 32* | 51* | 12* | 11
C=CCOC1=CS(=O)(=O)N(Cc2ccc(Br)cc2)c2ccc(Br)cc21 | -2 | 1 | -16 | . | -12 | 2 | . | . | . | .
O=C(COc1coc(CN2CCc3ccccc3C2)cc1=O)Nc1ccc([N+](=O)[O-])cc1 | -26 | 10 | -7 | . | -1 | 3 | . | . | . | .
COc1cc(OC)c(OC)cc1CNC(=O)c1cccc(S(=O)(=O)N2CCc3ccccc3C2)c1 | . | . | 68* | . | . | 12 | 47* | 57* | 14* | 8
Cc1cc[n+](CC(=O)N2CCCc3ccccc32)cc1 | 6 | -7 | -7 | -15 | 2 | 2 | . | . | . | .
CN(CC(=O)Nc1cccc(F)c1)C(=O)c1cc(-c2ccccc2)nc2ccccc12 | -8 | 15 | 72* | . | -5 | 5 | 31* | 49* | 9 | 5
NC(=O)c1ccsc1NC(=O)COC(=O)/C=C/c1ccccc1 | 5 | 40 | 79* | . | -9 | 18 | 41* | 74* | 17* | 36
CCN(CCNC(=O)CN(C)S(=O)(=O)c1cccc2nsnc12)c1ccccc1 | -16 | 16 | 24 | 3 | -26 | 15 | . | . | . | .
COc1ccc(CNC(=O)CN(Cc2ccc(C)cc2)S(=O)(=O)c2ccc(Cl)cc2)cc1 | -10 | 12 | 59* | -18 | -4 | 13 | 38* | 36 | 6 | 6
COc1ccc(C(=O)Nc2ccc(S(=O)(=O)N3CCCCC3)cc2)cc1 | -17 | 19 | 6 | -5 | -3 | 6 | . | . | . | .
C[C@H](CO)N1C[C@H](C)[C@H](CN(C)Cc2cccc(C(F)(F)F)c2)OCc2ccccc2-c2c(n(C)c3ccccc23)C1=O | . | . | -15 | . | . | 0 | . | . | . | .
c1ccc2c(c1)ncn2CCCOc1ccc2c(c1)CCC2 | -16 | 21 | 17 | -3 | 15 | 14 | . | . | . | .
O=C(NC1CC1)C1=C[C@H](c2csc3ccccc23)C[C@H](OCc2ccc(CO)cc2)O1 | -24 | 12 | 58* | . | -17 | 34 | 26* | 44 | 16* | 23
COCCOC(=O)c1c(C)n(C)c2ccc(OC(=O)c3ccccc3OC)cc12 | -28 | 9 | 53* | -12 | -12 | 12 | 26* | 45 | 9 | 7
C[C@@H](C(=O)NCCc1ccc(F)cc1)N1C(=O)N2CCc3c([nH]c4ccccc34)[C@@]2(C)C1=O | -14 | 16 | 0 | 18 | -27 | 3 | . | . | . | .
Clc1cncc(Cl)c1N/N=C/c1ccccc1 | -33 | 4 | -2 | -12 | -23 | 10 | . | . | . | .
COCCN(C(=O)c1snc(C(N)=O)c1N)C(C(=O)NC1CCCC1)c1cc(OC)c(OC)c(OC)c1 (centres undefined) | -23 | 2 | 1 | -3 | -12 | -3 | . | . | . | .
Cc1ccc2nc(SCC(=O)Nc3cc(C(C)(C)C)nn3-c3ccccc3)[nH]c2c1 | -21 | 10 | -10 | -22 | -20 | 1 | . | . | . | .
COc1cc(NC(=O)C2CC(c3c(F)cccc3Cl)=NO2)cc(OC)c1OC (centres undefined) | 0 | 41 | 62* | -1 | 4 | 17 | 35* | 35 | 13* | 11
COc1ccc(C2/C=C\CN(C(=O)Nc3ccccc3)CC(=O)N2Cc2ccc(F)cc2)cc1 (centres undefined) | -25 | 20 | 7 | . | -33 | 16 | . | . | . | .
CCOC(=O)C1CCCN(C(=O)CSCc2ccccc2)C1 (centres undefined) | -17 | 10 | 2 | -4 | -23 | 5 | . | . | . | .
COc1ccc(CCNC(=O)c2ccc(Cl)c(S(=O)(=O)N(C)c3ccccc3)c2)cc1 | -2 | 3 | 57* | -13 | -2 | 12 | 33* | 44 | 9 | 3
Cc1ccc(C(=O)OCC(=O)NN2C(=O)NC3(CCC(C)CC3)C2=O)cc1 (centres undefined) | -20 | 6 | -10 | . | 1 | 1 | . | . | . | .
SMILES | OX1R antag-1 | OX1R antag-2 | TAAR1 antag | GPR7 antagonist | CHO parental Ca | TAAR1 ag | TAAR1 nonsel count | TAAR1 antag conf | Ga16 nonsel ag | TAAR1 ag counter
Cc1cn([C@H](C(=O)NCCCCCCCCCCC(=O)N2CCN(C(=O)OC(C)(C)C)CC2)[C@@H](C)O)nn1 | -29 | 16 | 63* | . | -30 | 21 | 24* | 34 | 11 | 9
CC(C)(C)c1ccc(C(=O)Nc2cccnc2)cc1 | 5 | 9 | -9 | -8 | 10 | 1 | . | . | . | .
CC1(C)N=C(N)N=C(N)N1c1ccc(OCC(=O)Nc2ccccc2)c(Cl)c1 | . | . | -14 | . | . | 1 | . | . | . | .
Cc1ccc2nc(-c3ccccc3)cc(C(=O)N(C)CC(=O)Nc3ccccc3Br)c2c1 | 1 | 17 | 61* | . | -31 | 7 | 31* | 56* | 9 | 7
Cc1ccc(S(=O)(=O)N(C)c2ccc(OC(=O)CN3C(=O)NC4(CCCC4)C3=O)cc2)cc1C | -23 | 15 | 82* | . | 2 | 13 | 40* | 51* | 12* | 8
Cc1c(N=C2N=C(NC(=O)c3cccs3)c3ccccc32)c(=O)n(-c2ccccc2)n1C | -15 | 20 | 59* | -17 | -3 | 18 | 42* | 49* | 18* | 13
COCCNC(=S)N1CCN(c2nc(-c3ccc(F)cc3)cs2)CC1 | -10 | -1 | 25 | 6 | -1 | 5 | . | . | . | .
COc1cccc(NC(=O)c2cc(-c3ccccn3)nc3ccccc23)c1 | -7 | 11 | 56* | . | -18 | 18 | 28* | 42 | 7 | 4
O=C(Nc1ccc2oc(-c3cccnc3)nc2c1)c1ccc(Br)o1 | -12 | 13 | 52* | -7 | -7 | 20 | 17 | 25 | 4 | 5
COc1ccc(NC(=O)N(C)[C@H]2C[C@H]3c4[nH]c5c(-c6ccccc6)cccc5c4CCN3C(=O)[C@H]2[C@H](C)O)cc1 | . | . | 69* | . | . | 16 | 41* | 53* | 8 | 6
COc1ccc(NS(=O)(=O)c2cc(NC(=O)c3cc(=O)c4ccccc4o3)ccc2OC)cc1 | 9 | 26 | 64* | -11 | -3 | 17 | 27* | 53* | 8 | 5
